The target of the first experiment is T1, Glutamate receptor 4 (Homo sapiens, UniProt P48058). The experiment in a line: Potentiation of responses mediated by 100 uM L-glutamate in transfected HEK293 cells expressing human homomeric iGluR4 flip receptors. In kind it is functional, cell-based. The gist of the method: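 Calcium influx was measured in confluent HEK293 cells stably expressing human homomeric iGluR4 flip, loaded 60 min with 20 µM Fluo3-AM in HEPES buffer (pH 7.1-7.3, 5 mM Ca2+). Compound at several concentrations preceded 100 µM glutamate by 5 min. Fluorescence was read before and 3 min after glutamate. Responses were scaled to 100 µM cyclothiazide, and EC50 was taken as the mean of at least three experiments.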
T1 sequence (P48058 whole entry): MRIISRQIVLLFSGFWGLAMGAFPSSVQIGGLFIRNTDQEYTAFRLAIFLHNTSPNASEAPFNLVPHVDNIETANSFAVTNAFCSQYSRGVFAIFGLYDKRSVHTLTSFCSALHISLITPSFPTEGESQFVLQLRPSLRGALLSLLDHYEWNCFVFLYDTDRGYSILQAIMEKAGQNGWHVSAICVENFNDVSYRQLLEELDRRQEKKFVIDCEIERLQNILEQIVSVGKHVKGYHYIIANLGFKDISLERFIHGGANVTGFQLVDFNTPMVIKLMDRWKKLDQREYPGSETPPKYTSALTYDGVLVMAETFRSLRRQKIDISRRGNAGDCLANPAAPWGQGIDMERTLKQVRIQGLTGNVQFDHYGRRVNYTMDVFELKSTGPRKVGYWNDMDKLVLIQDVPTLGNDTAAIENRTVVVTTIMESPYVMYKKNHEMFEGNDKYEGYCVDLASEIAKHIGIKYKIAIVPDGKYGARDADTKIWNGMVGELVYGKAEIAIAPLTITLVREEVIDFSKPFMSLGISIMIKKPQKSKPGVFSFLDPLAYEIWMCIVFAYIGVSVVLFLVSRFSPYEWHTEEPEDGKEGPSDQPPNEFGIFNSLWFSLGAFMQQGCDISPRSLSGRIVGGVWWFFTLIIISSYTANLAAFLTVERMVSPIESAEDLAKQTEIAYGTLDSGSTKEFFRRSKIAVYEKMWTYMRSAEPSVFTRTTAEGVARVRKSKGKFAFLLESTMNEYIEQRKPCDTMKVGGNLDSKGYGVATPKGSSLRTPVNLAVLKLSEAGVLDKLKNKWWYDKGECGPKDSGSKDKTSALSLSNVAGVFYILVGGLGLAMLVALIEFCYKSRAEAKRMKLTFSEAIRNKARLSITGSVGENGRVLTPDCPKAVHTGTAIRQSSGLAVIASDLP
Regarding `CC(C)S(=O)(=O)N[C@@H]1CCC[C@@H]1c1ccc([N+](=O)[O-])cc1` (racemic), the EC50 is 190 nM. With `CC(C)S(=O)(=O)N[C@@H]1CCC[C@@H]1c1cc(F)cc(F)c1`, the EC50 was found to be 118 nM. Turning to `CC(C)S(=O)(=O)N[C@@H]1CCC[C@@H]1c1ccccc1`, the EC50 was 1740 nM. Still for that read-out and setting: in the case of `CC(C)S(=O)(=O)N[C@@H]1CCC[C@@H]1c1ccc(I)cc1` (racemic) it was 45.8 nM; in that of `CC(C)S(=O)(=O)N[C@H]1CCC[C@@H]1c1ccc(Br)cc1` (racemic), 130 nM. As to `CC(C)S(=O)(=O)N[C@@H]1CCC[C@@H]1c1ccc(Cl)cc1` (racemic), the EC50 turned out to be 247 nM. `CC(C)S(=O)(=O)N[C@@H]1CCC[C@@H]1c1ccc(C#N)cc1`: the EC50 turned out to be 403 nM. In the case of `CC(C)S(=O)(=O)N[C@H]1CCC[C@@H]1c1ccc(I)cc1` (racemic), the EC50 is 93.1 nM. `Cc1ccc([C@H]2CCC[C@H]2NS(=O)(=O)C(C)C)cc1` (racemic): the EC50 is 434 nM. Consider `CC(C)S(=O)(=O)N[C@H]1CCC[C@@H]1c1ccc(Br)cc1`, for which the EC50 amounted to 82.1 nM. On to `CC(C)S(=O)(=O)N[C@@H]1CCC[C@@H]1c1cc(F)cc(F)c1` (racemic), for which the 50% effective concentration (EC50) is 281 nM. Still for that read-out and setting: in the case of `CC(C)S(=O)(=O)N[C@@H]1CCC[C@@H]1c1cccc(F)c1` (racemic) it was 621 nM. For the compound `CC(C)S(=O)(=O)N[C@@H]1CCC[C@@H]1c1ccc(I)cc1`, the EC50 was 22.6 nM. For `CC(C)S(=O)(=O)N[C@@H]1CCC[C@@H]1c1ccc(F)c(F)c1` (racemic), the EC50 came to 1100 nM.

In the case of `CC(C)S(=O)(=O)N[C@H]1CCC[C@@H]1c1ccccc1`, the EC50 is 551 nM. Still for that read-out and setting: to `CC(C)S(=O)(=O)N[C@@H]1CCC[C@@H]1c1ccc(Br)cc1` belongs 68 nM; to `CC(C)S(=O)(=O)N[C@H]1CCC[C@@H]1c1ccc(I)cc1`, 32.8 nM; to `CC(C)S(=O)(=O)N[C@@H]1CCC[C@@H]1c1ccc(Br)cc1` (racemic), 147 nM.

Another experiment concerns the target T1, Glutamate receptor 4. The experiment in a line: % potentiation of responses mediated by 100 uM L-glutamate in human transfected HEK293 cells expressing homomeric iGluR4 flip receptors at a dose of 3 uM. In kind it is functional, cell-based. The essentials: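 HEK293 cells stably expressing human iGluR4 flip, as confluent monolayers, loaded 60 min with 20 µM Fluo3-AM in HEPES-buffered saline (5 mM CaCl2, pH 7.1-7.3), then washed. Compound was added 5 min before 100 µM glutamate. Fluorescence was read just before glutamate and 3 min after. Potentiation at 3 µM, the highest dose tested, was expressed relative to 100 µM cyclothiazide (n = 1).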
For the compound `CC(C)S(=O)(=O)N[C@@H]1CCC[C@H]1c1ccccc1`, the Potentiation stood at 6%. In the case of `CC(C)S(=O)(=O)N[C@H]1CCC[C@H]1c1ccc(Br)cc1`, the Potentiation stood at 27%. As to `CC(C)S(=O)(=O)N[C@H]1CCC[C@H]1c1ccccc1`, the Potentiation was found to be 2%.

For `CC(C)S(=O)(=O)N[C@H]1CCC[C@@H]1c1ccccc1` (racemic), the Potentiation came out at 70%. On the same count and under the same terms, in the case of `CC(C)S(=O)(=O)N[C@@H]1CCC[C@H]1c1ccc(I)cc1` it was 12%; in that of `CC(C)S(=O)(=O)N[C@H]1CCC[C@H]1c1cc(F)cc(F)c1`, 5%; in that of `CC(CNS(=O)(=O)C(C)C)c1ccccc1` (racemic), 0%.

Take `CC(C)S(=O)(=O)N[C@H]1CCC[C@H]1c1ccc(I)cc1`: the Potentiation amounted to 34%. With `CC(C)S(=O)(=O)N[C@@H]1CCC[C@@H]1c1ccccc1` (racemic), the Potentiation stood at 48%. On the same count and under the same terms, in the case of `CC(C)S(=O)(=O)N[C@@H]1CCC[C@H]1c1ccc(Br)cc1` it was 2%. On the same count and under the same terms, in the case of `CC(C)S(=O)(=O)N[C@H]1CCC[C@H]1c1ccc(C#N)cc1` it was 17%; in that of `CC(CNS(=O)(=O)C(C)C)c1ccc(Br)cc1` (racemic), 26%.

As to `CC(C)S(=O)(=O)N[C@@H]1CCC[C@@H]1c1ccc(F)cc1` (racemic), the Potentiation is 57%.

Source of the values: ChEMBL document CHEMBL1135411, “Design and synthesis of a novel series of 1,2-disubstituted cyclopentanes as small, potent potentiators of 2-amino-3-(3-hydroxy-5-methyl-isoxazol-4-yl)propanoic acid (AMPA) receptors” (J Med Chem, 2002).
